From ChEMBL document CHEMBL1158134, “Low-abundance kutznerides from Kutzneria sp. 744” (2006)
Values after ≈ are worked out from the molar mass of the structure shown. Active and inactive are the calls of the source. The rule behind the calls is not given here.

Experiments:
Aspergillus fumigatus = experiment: Antimicrobial activity against Aspergillus fumigatus up to 590 uM at 27 to 28 degC after 96 hrs in dark; type: functional, organism-based
Summary of the method: (§1)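 MIC by microtiter bioassay scoring inhibition of spore germination or cell growth. Compounds in MeOH were dried in the wells, then 100 µL of spore or cell suspension (10^4 spores/mL or cells/mL) in appropriate medium was added. The top concentration tested was 230 to 590 µM. Controls were untreated suspension and sterile medium. Growth was scored visually on a 0–3 scale. Run in triplicate, repeated once.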

Staphylococcus aureus = experiment: Antimicrobial activity against Staphylococcus aureus at 37 degC after 24 hrs in dark; type: functional; summary of the method: as §1
Fusarium culmorum = experiment: Antimicrobial activity against Fusarium culmorum at 27 to 28 degC after 72 hrs in dark; type: functional; summary of the method: as §1
Drechslera = experiment: Antimicrobial activity against Drechslera sorokiniana at 27 to 28 degC after 48 hrs in dark; type: functional; summary of the method: as §1
[1] = test system: Pseudomonas savastanoi pv. savastanoi; experiment: Antimicrobial activity against Pseudomonas savastanoi pv. savastanoi up to 590 uM at 27 to 28 degC after 24 hrs in dark; type: functional, organism-based; summary of the method: as §1
[2] = test system: Pectobacterium carotovorum; experiment: Antimicrobial activity against Erwinia carotovora at 27 to 28 degC after 24 hrs in dark; type: functional; summary of the method: as §1
Candida albicans = experiment: Antimicrobial activity against Candida albicans up to 590 uM at 37 degC after 24 hrs in dark; type: functional, organism-based; summary of the method: as §1

| SMILES | Activity (Aspergillus fumigatus) | MIC (Staphylococcus aureus) [µM] | MIC (Fusarium culmorum) [µM] | MIC (Drechslera) [µM] | Activity [1] | MIC [2] [µM] | Activity (Candida albicans) |
| --- | --- | --- | --- | --- | --- | --- | --- |
| COC[C@@H]1NC(=O)[C@@H]2CCCNN2C(=O)[C@H](C(C)(C)C)OC(=O)[C@@H](C2(C)CC2)NC(=O)[C@@H]2C[C@@]3(O)c4ccc(Cl)c(Cl)c4N[C@H]3N2C(=O)[C@@H]([C@H](O)CC(=O)O)NC1=O [KUTZNERIDE 3] | inactive | 9 (≈ 7.69 µg/mL) | 260 (≈ 222 µg/mL) | 260 (≈ 222 µg/mL) | inactive | 12 (≈ 10.3 µg/mL) | inactive |
| COC[C@@H]1NC(=O)[C@@H]2CCC=NN2C(=O)[C@H](C(C)(C)C)OC(=O)[C@@H](C2(C)CC2)NC(=O)[C@@H]2C[C@@]3(O)c4ccc(Cl)c(Cl)c4N[C@H]3N2C(=O)[C@@H]([C@H](O)CC(=O)O)NC1=O [KUTZNERIDE 4] | inactive | 140 (≈ 119 µg/mL) | > 590 | > 590 | inactive | 120 (≈ 102 µg/mL) | inactive |
| COC[C@@H]1NC(=O)[C@@H]2CCCNN2C(=O)[C@H](C(C)(C)C)OC(=O)[C@@H](C2(C)CC2)NC(=O)[C@@H]2C[C@@]3(O)c4ccc(Cl)c(Cl)c4N[C@H]3N2C(=O)[C@@H]([C@@H](O)CC(=O)O)NC1=O [KUTZNERIDE 1] | inactive | 12 (≈ 10.3 µg/mL) | 210 (≈ 179 µg/mL) | 230 (≈ 197 µg/mL) | inactive | 60 (≈ 51.3 µg/mL) | inactive |
| COC[C@@H]1NC(=O)[C@@H]2CCCNN2C(=O)[C@H](C(C)C)OC(=O)[C@@H](C2(C)CC2)NC(=O)[C@@H]2C[C@@]3(O)c4ccc(Cl)c(Cl)c4N[C@H]3N2C(=O)[C@@H]([C@@H](O)CC(=O)O)NC1=O [KUTZNERIDE 7] |  | 120 (≈ 101 µg/mL) | > 420 | > 420 |  | 180 (≈ 151 µg/mL) |  |
| COC[C@@H]1NC(=O)[C@@H]2CCC=NN2C(=O)[C@H](C(C)(C)C)OC(=O)[C@@H](C2(C)CC2)NC(=O)[C@@H]2C[C@@]3(O)c4ccc(Cl)c(Cl)c4N[C@H]3N2C(=O)[C@@H]([C@@H](O)CC(=O)O)NC1=O [KUTZNERIDE 9] |  | 60 (≈ 51.2 µg/mL) | > 230 | > 230 |  | 230 (≈ 196 µg/mL) |  |
| COC[C@@H]1NC(=O)[C@@H]2CCCNN2C(=O)[C@H](C(C)C)OC(=O)[C@@H](C2(C)CC2)NC(=O)[C@@H]2C[C@@]3(O)c4ccc(Cl)c(Cl)c4N[C@H]3N2C(=O)[C@@H]([C@H](O)CC(=O)O)NC1=O [KUTZNERIDE 5] |  | 120 (≈ 101 µg/mL) | > 240 | > 240 |  | 120 (≈ 101 µg/mL) |  |
| C[C@@H]1[C@H](O)[C@@H](C)/C=C/C=C/C=C/C=C/C=C/C=C/C=C/[C@H](O[C@@H]2O[C@H](C)[C@@H](O)[C@H](N)[C@@H]2O)C[C@@H]2O[C@](O)(C[C@@H](O)C[C@@H](O)[C@H](O)CC[C@@H](O)C[C@@H](O)CC(=O)O[C@H]1C)C[C@H](O)[C@H]2C(=O)O [AMPHOTERICIN B] |  |  | 40 (≈ 37 µg/mL) | 4 (≈ 3.7 µg/mL) |  |  |  |
| COC[C@@H]1NC(=O)[C@@H]2C[C@@H](Cl)CNN2C(=O)[C@H](C(C)(C)C)OC(=O)[C@@H](C2(C)CC2)NC(=O)[C@@H]2C[C@@]3(O)c4ccc(Cl)c(Cl)c4N[C@H]3N2C(=O)[C@@H]([C@H](O)CC(=O)O)NC1=O [KUTZNERIDE 8] |  | 6 (≈ 5.34 µg/mL) | 110 (≈ 97.8 µg/mL) | 230 (≈ 205 µg/mL) |  | 6 (≈ 5.34 µg/mL) |  |
| CN[C@@H]1[C@H](O[C@H]2[C@H](O[C@H]3[C@H](O)[C@@H](O)[C@H](N=C(N)N)[C@@H](O)[C@@H]3N=C(N)N)O[C@@H](C)[C@]2(O)C=O)O[C@@H](CO)[C@H](O)[C@H]1O [STREPTOMYCIN] |  | 17 (≈ 9.89 µg/mL) |  |  |  |  |  |
| COC[C@@H]1NC(=O)[C@@H]2C[C@@H](O)C=NN2C(=O)[C@H](C(C)(C)C)OC(=O)[C@@H](C2(C)CC2)NC(=O)[C@@H]2C[C@@]3(O)c4ccc(Cl)c(Cl)c4N[C@H]3N2C(=O)[C@@H]([C@H](O)CC(=O)O)NC1=O [KUTZNERIDE 6] |  | > 230 | > 230 | > 400 |  | > 230 |  |
| COC[C@@H]1NC(=O)[C@@H]2C[C@@H](Cl)CNN2C(=O)[C@H](C(C)(C)C)OC(=O)[C@@H](C2(C)CC2)NC(=O)[C@@H]2C[C@@]3(O)c4ccc(Cl)c(Cl)c4N[C@H]3N2C(=O)[C@@H]([C@@H](O)CC(=O)O)NC1=O [KUTZNERIDE 2] | inactive | 6 (≈ 5.34 µg/mL) | 70 (≈ 62.2 µg/mL) | 110 (≈ 97.8 µg/mL) | inactive | 6 (≈ 5.34 µg/mL) | inactive |
